Laboratory results: ChEMBL document CHEMBL1134769, “Potent and selective nonpeptide inhibitors of caspases 3 and 7” (J Med Chem, 2001)
Active and inactive are the calls of the source. The rule behind the calls is not given here.

Tests used:
C20/A4 [1] = assay: In vitro inhibition of Chondrocyte cell line C20/A4 apoptosis at 10 uM of compound; type: functional, Homo sapiens
Method in brief: (§1)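 Immortalized human chondrocyte line C20/A4 seeded at 20 000 cells/well overnight, then exposed 24 h to 4 μg/mL camptothecin with or without compound. Floating and adherent cells combined and lysed 30 min at 4 °C, then clarified at 14000g. Mono- and oligonucleosome DNA fragments measured by cell death ELISA; result expressed as % inhibition of apoptosis.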

Caspase-1 = target: T1, Caspase-1 (Homo sapiens, UniProt P29466); assay: Inhibitory activity against caspase-1; conditions: read-out: Ki app
T1 sequence (P29466 whole entry): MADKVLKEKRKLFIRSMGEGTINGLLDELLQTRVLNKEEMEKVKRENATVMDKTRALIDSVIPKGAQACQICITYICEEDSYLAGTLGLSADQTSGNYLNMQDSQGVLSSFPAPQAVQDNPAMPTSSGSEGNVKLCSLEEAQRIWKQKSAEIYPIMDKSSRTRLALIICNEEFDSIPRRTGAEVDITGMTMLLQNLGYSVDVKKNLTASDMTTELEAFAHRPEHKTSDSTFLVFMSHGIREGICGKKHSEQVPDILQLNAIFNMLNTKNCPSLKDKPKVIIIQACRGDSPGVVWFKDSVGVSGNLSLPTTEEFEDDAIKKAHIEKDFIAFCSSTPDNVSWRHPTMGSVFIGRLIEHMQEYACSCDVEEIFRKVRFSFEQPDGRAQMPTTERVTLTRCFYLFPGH
Method in brief: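 Recombinant full-length human caspase 1, ~10 units/assay, in 25 mM K+HEPES pH 7.5 with 10% sucrose, 0.1% CHAPS and 5 mM β-mercaptoethanol. Substrate 10 μM Ac-YVAD-AMC. AMC read at 360/460 nm, 30 °C, with 5% final DMSO. Single-dose screen (typically 5–50 μM), followed by IC50 curves for active compounds.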

Caspase-6 = target: T2, Caspase-6 (Homo sapiens, UniProt P55212); assay: Inhibitory activity against Caspase-6; conditions: read-out: Ki app
T2 sequence (P55212 whole entry): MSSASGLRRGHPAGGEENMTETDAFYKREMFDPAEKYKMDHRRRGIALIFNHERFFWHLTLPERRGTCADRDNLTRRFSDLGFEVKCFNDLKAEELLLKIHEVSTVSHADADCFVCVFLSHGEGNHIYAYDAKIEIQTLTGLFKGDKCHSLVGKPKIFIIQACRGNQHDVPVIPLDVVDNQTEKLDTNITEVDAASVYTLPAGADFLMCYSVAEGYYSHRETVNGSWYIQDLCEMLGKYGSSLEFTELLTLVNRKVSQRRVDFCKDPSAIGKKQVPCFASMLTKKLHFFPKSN
Method in brief: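 Recombinant full-length human caspase 6 (~10 units/assay) in 50 mM Tris-HCl pH 7.4 with 0.1% CHAPS, 1.5 mM MgCl2, 1 mM EDTA and 5 mM β-mercaptoethanol. Substrate 10 μM Ac-DEVD-AMC. AMC monitored at 360/460 nm, 30 °C, final DMSO 5%. Single-dose screen (typically 5–50 μM), then IC50 determination.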

C20/A4 [2] = assay: In vitro inhibition of Chondrocyte cell line C20/A4 apoptosis at 25 uM of compound; Not active; type: functional, cell-based; conditions: Homo sapiens; method in brief: as §1
C20/A4 [3] = assay: In vitro inhibition of Chondrocyte cell line C20/A4 apoptosis at 10 uM of compound; Not active; type: functional, cell-based; conditions: Homo sapiens; method in brief: as §1

## COC[C@@H]1CCCN1S(=O)(=O)c1ccc2c(c1)C(=O)C(=O)N2
C20/A4 [1]
  Inhibition: 44%
Caspase-1
  Ki: > 25 µM
Caspase-6
  Ki: > 25 µM

## CN(CC1CCCN1S(=O)(=O)c1ccc2c(c1)C(=O)C(=O)N2)c1ccccc1 (centres undefined)
C20/A4 [2]
  NA: inactive
Caspase-1
  Ki: > 50 µM
C20/A4 [3]
  NA: inactive
Caspase-6
  Ki: 57 µM

## O=C1C(=O)N(Cc2ccccc2)c2ccc(S(=O)(=O)N3CCC[C@H]3COc3ccccc3)cc21
C20/A4 [1]
  Inhibition: 48%
Caspase-1
  Ki: > 5 µM
Caspase-6
  Ki: > 5 µM

## O=C1Nc2ccc(S(=O)(=O)N3CCC[C@H]3COc3ccccc3)cc2C1=O
Caspase-1
  Ki: 17 µM
Caspase-6
  Ki: 29 µM

## O=C1Nc2ccc(S(=O)(=O)N3CCC[C@H]3CNc3ccccc3)cc2C1=O
Caspase-1
  Ki: 21 µM
Caspase-6
  Ki: 7.5 µM
